Sampled rows, rich in hits. Any-hit rate of the full collection: about 2.3%.
TRPC4 agonist: activators of mouse TRPC4 channel; Q9QUQ5; HEK293 TRPC4beta/mu-opioid, Fluo4 calcium fluorescence; hits give high values; B-score at 10 µM; actives 0.49% (n = 310,000); AID 2237;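 active = B-score above 5 SD of library B-scores, and initial fluorescence ratio not above library mean plus 5 SD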;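 also: positive B-score marks a calcium rise read as TRPC4 activation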
Target sequence (Q9QUQ5 whole entry, looked up): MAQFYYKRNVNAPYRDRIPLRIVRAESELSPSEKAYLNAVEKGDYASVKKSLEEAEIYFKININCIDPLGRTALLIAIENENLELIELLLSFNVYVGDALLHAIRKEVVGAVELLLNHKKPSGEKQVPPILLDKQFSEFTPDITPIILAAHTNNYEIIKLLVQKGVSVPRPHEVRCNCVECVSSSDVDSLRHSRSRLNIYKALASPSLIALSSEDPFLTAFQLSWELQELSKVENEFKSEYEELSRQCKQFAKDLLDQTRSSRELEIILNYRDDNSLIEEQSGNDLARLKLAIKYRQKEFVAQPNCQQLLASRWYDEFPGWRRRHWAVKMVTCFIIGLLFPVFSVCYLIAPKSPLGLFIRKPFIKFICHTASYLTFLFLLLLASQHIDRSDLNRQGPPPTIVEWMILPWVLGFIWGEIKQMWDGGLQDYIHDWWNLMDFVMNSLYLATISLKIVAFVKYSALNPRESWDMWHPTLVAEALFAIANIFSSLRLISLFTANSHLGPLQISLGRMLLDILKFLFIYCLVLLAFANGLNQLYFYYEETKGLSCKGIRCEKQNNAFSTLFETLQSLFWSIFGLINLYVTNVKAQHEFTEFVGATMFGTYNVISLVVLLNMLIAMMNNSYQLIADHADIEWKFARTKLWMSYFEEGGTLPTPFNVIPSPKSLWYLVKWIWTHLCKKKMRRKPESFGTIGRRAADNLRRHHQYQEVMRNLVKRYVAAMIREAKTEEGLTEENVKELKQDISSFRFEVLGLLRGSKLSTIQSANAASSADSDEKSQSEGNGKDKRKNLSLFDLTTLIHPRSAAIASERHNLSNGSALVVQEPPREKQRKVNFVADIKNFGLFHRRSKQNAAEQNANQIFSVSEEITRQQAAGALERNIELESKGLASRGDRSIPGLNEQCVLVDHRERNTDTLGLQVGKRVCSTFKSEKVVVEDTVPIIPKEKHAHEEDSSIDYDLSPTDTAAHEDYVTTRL
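Assay system: HEK293 cells stably co-expressing mouse TRPC4beta and mu-opioid receptor / Timing: Fluo4 dye loading 45 min at room temperature, 110 s recording / Signal: Fluo4 calcium-sensitive dye fluorescence, kinetic, 1 Hz baseline / Read-out: integrated baseline-normalised fluorescence ratio, converted to per-well B score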
TRPC4 block: inhibitors of mouse TRPC4 channel; actives 0.39% (n = 300,000); B-score at 10 µM; HEK293 TRPC4beta/mu-opioid, DAMGO-evoked Fluo4 calcium flux; hits give low values;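 active = B-score over 3 SD under the library average, no early fluorescence shift, positive overall ratio signal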
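Assay system: HEK293 cells with stable TRPC4beta plus mu-opioid receptor expression; Probe or stimulus: DAMGO in two steps, submaximal then maximal; Dosing: single-point compound dosing; Measured by: Fluo4 calcium-dye fluorescence, kinetic read; Read-out basis: B score from integrated Fluo4 fluorescence ratio.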
TRPC6 inhibitor: blocks the mouse TRPC6 cation channel; Q61143; HEK293-TRPC6, membrane potential dye, ACh-evoked depolarization; hits give low values; B-score at 10 µM; actives 1.1% (n = 310,000); AID 2553;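 active = B-score under library mean minus 3 SD, initial fluorescence not abnormally high, positive integrated signal ratio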;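 also: B-score derived from integrated fluorescence ratio over the kinetic read; more negative B-score means stronger inhibition of depolarization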
TRPC4 potent: allosteric potentiators of mouse TRPC4 channel; HEK293 TRPC4beta/mu-opioid, DAMGO EC20, Fluo-4 Ca2+ flux; hits give high values; actives 0.42% (n = 310,000); B-score at 10 µM; Q9QUQ5;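 active = B-score of calcium response area above 5 SD of library B-scores, with initial fluorescence ratio within 5 SD of library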
TRPC6 activator: activators of mouse TRPC6 channel. AID 2550. B-score at 10 µM. Q61143. actives 0.13% (n = 310,000). HEK293-TRPC6 membrane potential dye fluorescence; hits give high values;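 active = B-score of the integrated fluorescence ratio above library mean plus 3 SD, and starting fluorescence ratio within library mean plus 5 SD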;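 also: higher score means more depolarization so channel activation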
Of the large screens only hits and unclear results are named; the others gave an inactive call.

COc1ccc(CNC(=O)CN(C)Cc2ccccc2F)cc1OC	TRPC4 block -6
CCn1c2ccccc2c2cnc(N=CN(C)C)c(C#N)c21	none
COC(=O)c1cccc(NC(=O)CN2CCc3ccccc3C2)c1	none
O=C(CC1C(=O)NCCN1Cc1ccc(-c2ccccc2)cc1)NCCc1ccccn1 (stereo not given)	TRPC4 agonist 130
CCOCCCn1cnc2c(c1=O)c1nc3ccccc3nc1n2-c1ccccc1	none
COc1cc(CN2CCC(CO)(CCOc3ccccc3)CC2)cc(OC)c1	TRPC4 block -5
Cc1ccc(CNC(=S)Nc2ccc(NS(=O)(=O)c3ccc(C)cc3)cc2)cc1	none
Cc1ccc(OCC(=O)NNC(=S)NC(=O)C2CCCCC2)c(C)c1	TRPC4 agonist 54
Cc1ccc2c(c1)cc1c(=O)n(CC(=O)N3CCCC3)nc(C)n12	none
CCOC(=O)c1c(NC(=O)CC)sc2c1CCN(Cc1ccccc1)C2	none
COCCn1c(SCC(=O)Nc2ccccc2OC)nc2c([nH]c3ccccc32)c1=O	TRPC4 block -7
COc1ccc(CN2C(=O)c3cccnc3C2=O)cc1S(=O)(=O)N(C)c1ccc(C)cc1	none
COC(=O)/C=C1\SC(=NC(=O)c2cccc(Cl)c2)NC1=O	TRPC4 block -6
COc1ccc(-c2cc(C#N)nc(N3CCNCC3)n2)cc1	TRPC4 agonist 129
Cc1sc(NC(=O)c2ccco2)c(C(c2ccc(F)cc2)N2CCN(C)CC2)c1C (stereo not given)	TRPC4 potent 34
Cc1ccccc1CC1SC(N)=NC1=O (stereo not given)	none
CC(C)(C)OC(=O)N1CCC(c2c(C(=O)N3CCN(C(=O)c4ccco4)CC3)cnn2-c2ccc(F)cc2)CC1	none
Cc1ccc(S(=O)(=O)N2CCC(N3CCN(C)CC3)CC2)cc1Cl	TRPC4 potent 35
OCC1(CC2CCCCO2)CCN(Cc2ccccc2-c2ccco2)CC1 (stereo not given)	TRPC4 agonist 75
Cc1nn(-c2ccccc2)c(C)c1NC(=O)COC(=O)/C=C/c1ccccc1	none
CCOc1ccccc1OCCC(=O)OCC(=O)Nc1c(C)nn(-c2ccccc2)c1C	none
COc1ccc(Cl)cc1NC(=O)CCN1CCN(c2ccccc2C)CC1	none
CCOC(=O)C1(CC2CCCCO2)CCN(Cc2cn[nH]c2-c2cccc(F)c2)CC1 (stereo not given)	TRPC4 agonist 76
COC(=O)N/N=C(\C)c1ccc(-n2ccnc2)cc1	none
CC(COc1ccccc1)N1CCC(CO)(CCc2ccccc2)CC1 (stereo not given)	TRPC4 agonist 51
O=C(NC1CC(=O)N(c2ccc(Cl)cc2)C1)N1CCN(C(=O)c2ccco2)CC1 (stereo not given)	none
Cc1csc(=O)n1CCC(=O)OCC(=O)Nc1ccc(F)c(F)c1F	none
O=C(COc1ccc(Cl)cc1)NCCS(=O)(=O)N1CCN(c2ccccc2F)CC1	none
Cn1c(=O)c2c(nc(N3CCCCC3)n2CC(O)COc2ccccc2)n(C)c1=O (stereo not given)	none
COc1ccccc1OCC(=O)N(Cc1nnc(-c2ccccc2Cl)o1)C1CC1	none
O=C(CC(c1ccccc1)c1cc(Cl)ccc1O)N1CCCC1 (stereo not given)	none
c1ccc(Cn2c(NCc3ccco3)nc3ccccc32)cc1	TRPC4 block -6
COc1cccc(C2=NOC(C(=O)Nc3cc(C)on3)C2)c1 (stereo not given)	none
Cc1ccc(CN2CCNC(=O)C2CC(=O)N(C)CCc2ccccc2)cc1 (stereo not given)	none
COc1ccc(/C=C/C(=O)Oc2cc(O)cc(O)c2)cc1	TRPC4 block -7
Cc1cc(N2CCOCC2)nc2ccc(NC(=S)NCCC(C)C)cc12	none
CN(Cc1ccco1)C(=O)Cn1ncc2c([nH]c3ccccc32)c1=O	TRPC4 potent 20
COc1cc(CC(=O)N(C)CC(=O)Nc2ccc(Cl)c(C(F)(F)F)c2)cc(OC)c1OC	none
COC(=O)[C@@]12CCCCN1[C@H](c1ccc(-c3ccc(C(C)=O)cc3)cc1)[C@@H]1C(=O)N(C)C(=O)[C@@H]12	TRPC4 potent 43
N/C(Cc1cccc2ccccc12)=N\OC(=O)Cc1cccs1	none
COc1ccc(C(=O)N/C(=C\c2ccccc2)C(=O)Nc2ccc(C(=O)NCC(=O)O)cc2)cc1	none
COc1ccc(CSC(=N)N)cc1[N+](=O)[O-]	TRPC4 agonist 53
COc1ccc(CNCCc2ccc([N+](=O)[O-])cc2)c(OC)c1OC	TRPC4 agonist 81
CCOC(=O)C1(CCOc2ccccc2)CCN(Cc2cnc(C)s2)CC1	TRPC4 agonist 115
CN(CCOc1ccccc1)CC(O)COc1ccccc1 (stereo not given)	TRPC4 block -6
O=C(O)CN1C(c2ccccc2O)Nc2ccc(Br)cc2C1c1ccccc1 (stereo not given)	TRPC4 block -5
CCOC(=O)C1CCN(CC(O)COCc2ccc(Cl)cc2)CC1 (stereo not given)	none
CCOC(=O)CN1C(=O)C2(OCCCO2)c2cc(Br)ccc21	none
O=C(c1ccc(S(=O)(=O)N2CCCC2)cc1)N1CCN(S(=O)(=O)c2cccc(F)c2)CC1	none
NC(=O)[C@@H]1CC2(CC(c3cccc(NC(=O)[C@H]4CCC(=O)N4)c3)=NO2)CN1C(=O)COc1ccc(Cl)cc1 (stereo not given in full)	none (no result: TRPC4 block)
COc1ccc(CNC(=O)Cc2cccs2)cc1	none
COC(=O)/C(=N/Nc1ccccc1C)N1CCCc2ccccc21	none
Cc1cc(C)c2nc(N(CCN(C)C)C(=O)c3ccc(S(=O)(=O)N(C)CC4CCCO4)cc3)sc2c1 (stereo not given)	none
c1ccc(CCNc2ncnc3sccc23)nc1	TRPC4 agonist 51
CCOC(=O)c1cc(C)[nH]c(=O)c1C#N	TRPC4 potent 10
COC(=O)c1ccc(N2CCN(C)CC2)c(NC(=O)COc2ccccc2)c1	TRPC4 agonist 120
COc1ccc(CSCCN)cc1Cl	TRPC4 agonist 103
CCOC(=O)N1CCC(N2Cc3cccc(C(=O)NCc4ccc5c(c4)OCO5)c3C2=O)CC1	none
CCOC(=O)c1c(CN2CCN(C)CC2)n(-c2ccccc2)c2cc(Br)c(O)cc12	none
CC(O)(C#CCN1CCCCCC1)c1ccccc1 (stereo not given)	none
O=C(O)c1cnc(-c2ccccc2)nc1Sc1ccc(Cl)cc1Cl	TRPC4 block -6
CCOC(=O)c1cc2c(=O)n3ccccc3nc2n(C(C)C)c1=NC(=O)c1c(-c2ccccc2Cl)noc1C	TRPC4 block -8
Cc1ccc(C2c3c(C)nn(-c4ccc([N+](=O)[O-])cc4)c3N=C3C(=O)Nc4ccccc4N32)cc1 (stereo not given)	TRPC6 inhibitor -5.3
